# Assay outcomes from PubChem.
# E-sel inducer – E-selectin induction in HUVECs, primary screen, imaging, HUVEC, immunofluorescence imaging, single point; normalized: neutral wells 0, TNF-alpha wells 100; activation, % at 7.58 µM; 260,000 tested, 0.37% active; AID 686992, 2013;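 active = mean E-selectin-positive cell signal at least 10% of the positive control, reached in at least 60% of replicates, without over 20% cell loss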
# Target sequence (P16581 whole entry, looked up): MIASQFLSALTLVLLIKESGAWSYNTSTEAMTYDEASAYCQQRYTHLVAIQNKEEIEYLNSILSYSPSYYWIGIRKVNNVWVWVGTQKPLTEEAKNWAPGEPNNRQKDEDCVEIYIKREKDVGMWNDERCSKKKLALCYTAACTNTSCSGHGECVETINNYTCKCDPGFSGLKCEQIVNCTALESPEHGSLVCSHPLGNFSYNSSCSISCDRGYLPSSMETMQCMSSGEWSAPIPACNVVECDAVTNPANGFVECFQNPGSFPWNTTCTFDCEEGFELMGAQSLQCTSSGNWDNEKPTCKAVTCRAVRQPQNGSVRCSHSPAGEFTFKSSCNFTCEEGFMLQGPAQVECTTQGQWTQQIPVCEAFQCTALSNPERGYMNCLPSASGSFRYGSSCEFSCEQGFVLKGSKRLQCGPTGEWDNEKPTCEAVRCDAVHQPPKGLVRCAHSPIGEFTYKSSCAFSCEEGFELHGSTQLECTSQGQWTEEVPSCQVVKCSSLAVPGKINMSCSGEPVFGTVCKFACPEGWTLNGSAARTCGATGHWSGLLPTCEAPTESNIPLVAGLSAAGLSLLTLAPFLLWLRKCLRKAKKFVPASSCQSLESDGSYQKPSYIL
#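 Test system: HUVEC; input: 3,000 HUVEC/well; measured by: immunofluorescence imaging; read-out: % PE-positive cells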
# LGR2 inh – inhibitors of bursicon-induced LGR2 CRE-luciferase signal, primary screen, cell-based, HEK293, CRE-luciferase reporter, bursicon stimulation | AID 720647, 2013 | inhibition, % at 9.99 µM | bursicon-stimulated, 4 h | Drosophila bursicon receptor LGR2 (rickets) | 380,000 tested, 0.35% active;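 active = drop in luminescence signal, shown as inhibition above about 50% in the replicate tests, limit read from the data, passing the limit was not always enough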;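 note: agonist challenge used bursicon conditioned medium at about half maximal strength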
# EWS-Fli inh – EWS/Fli-driven NR0B1 reporter inhibitors, primary screen, A673 cells, NR0B1 luciferase, luminescence, MLPCN library; viability-normalised; inhibition, % at 12.6 µM; 350,000 tested, 0.67% active;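 active = mean inhibition of at least 50% after viability correction, with every replicate also passing that limit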;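 note: firefly luciferase signal divided by Alamar Blue viability fluorescence both relative to DMSO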
# Ecoli rRNA inh – reduced GFP signal of wild-type E. coli, primary screen, bacterial rRNA inhibitor project, GFP/RFP fluorescence, OD600, single point | E. coli WT GFP vs humanized-ribosome RFP mutants, 24 h; active compounds read low; DMSO median 0, no signal -100 | GFP signal change (wild-type ribosome), % (test concentration not listed) | 350,000 tested, 1.6% active;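 active = significant combined selectivity score with lowered wild-type GFP, culture density cut under 30%, mutant RFP and density less affected; inactive = any of these conditions unmet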
# * hit, by the source's call; u = inconclusive; x = no result shown. Compounds with a hit are over-represented: about 2.4% of the library has one in this group of screens.
SMILES,E-sel inducer,LGR2 inh,EWS-Fli inh,Ecoli rRNA inh
NC(=S)NNc1c(F)c(F)c(F)c(F)c1F,x,32,17,-26*
C=C(CN(C)C)C(=O)c1ccc(C)cc1C,x,6,73*,-7
CCOC(=O)c1c(C)nc(C)c(C(=O)OCC)c1-c1ccc(OC)cc1,x,-1,13,-38*
C[C@@H]1CN([C@@H](C)CO)C(=O)c2cc(NC(=O)Cc3ccccc3)ccc2O[C@@H]1CN(C)S(=O)(=O)c1ccc(F)cc1,-21,-4,5,-2
Cc1ccc(/C=C/C(=O)c2ccc(O)cc2)cc1,-5,-40,-78,-27*
CCN1C(=O)CCN(C2CCCC2)c2nc(Nc3ccc(C(=O)NC4CCN(C)CC4)cc3OC)ncc21,-1,-1,62*,-12
C/C=C/c1cnc2c(c1)C(=O)N([C@H](C)CO)C[C@@H](C)[C@H](CN(C)C(=O)c1cccc(F)c1)O2,0,-1,0,3
COc1ccc(COCC23N=C4SCc5ccccc5C(=O)N4[C@H](c4ccccc4O2)[C@H]3CO[Si](C)(C)C(C)(C)C)cc1,x,x,10,x
Oc1ccc(Cl)cc1C1=NCCNC(C(F)(F)C(F)F)=C1,x,10,x,-22*
CC(OC(=O)Cc1ccc(F)cc1)C(=O)NCc1ccc2c(c1)OCO2 (stereo not given),2,1,-2,-4
Cc1ccccc1OCCOC(=O)c1c(-c2ccccc2)noc1C,x,-7,58*,-6
Cc1ccc2[nH]c3c(=O)n4c(nc3c2c1)SCC4,x,x,-24,-4
O=C(NCC(c1ccco1)N1CCc2ccccc21)C(=O)Nc1ccccc1F (stereo not given),x,17,-5,5
COc1ccc(NC(=O)NC2(C(=O)N3CCN4CCCC4C3)CCCCC2)cc1 (stereo not given),0,6,-12,2
O=C(O)c1c(-n2cccc2)sc2c1CCCC2,x,-29,-51,-44*
COc1ccc2[nH]c3c(C)c4ccncc4c(C)c3c2c1,x,x,59*,-3
C[C@@H]1CN(C)C(=O)Cc2cc([N+](=O)[O-])ccc2O[C@H]1CN(C)C(=O)OC(C)(C)C,x,x,x,0
C[C@H]1CN(C)C(=O)c2cccc(N)c2O[C@H]1CN(C)S(C)(=O)=O,x,x,x,2
CO[C@@H]1CN(C)C(=O)c2ccc(NC(=O)C3CCC3)cc2OC[C@@H](C)N(C(=O)CN(C)C)C[C@H]1C,0,2,x,2
Cc1cc(OCCn2cc(/C(N)=N/O)c3ccccc32)ccc1Cl,x,-21,x,-40*
C[C@@H]1CCCCO[C@@H](CN(C)Cc2ccccc2)[C@@H](C)CN([C@@H](C)CO)C(=O)c2cc(NS(=O)(=O)c3cccs3)ccc2O1,x,-37,-4,6
CCCNC(=O)N1CC2(CN(Cc3ccccn3)C2)c2c(n(C)c3cc(OC)ccc23)[C@@H]1CO,0,-1,1,1
CCC(=O)N(C)C[C@H]1Oc2cc(-c3ccccc3)ccc2S(=O)(=O)N([C@@H](C)CO)C[C@@H]1C,0,-1,-7,-6
O=C(NCc1ccccc1)c1ccc([N+](=O)[O-])cc1,0,-5,-8,-6
CC1=CN2C(=N)/C(=C/c3ccc([N+](=O)[O-])o3)C(=O)N=C2S1,1,u,56*,6
SMILES,E-sel inducer,LGR2 inh,EWS-Fli inh,Ecoli rRNA inh
COC(=O)C1=CN(C(C)c2ccccc2)C=C(C(=O)OC)C1c1cc(OC)c(OC)c(OC)c1 (stereo not given),0,-19,9,-22*
COC(=O)Cc1c(O)ccn(Cc2ccc(Cl)c(Cl)c2)c1=O,0,5,-12,-21*
O=C(C[C@H]1C[C@@H]2c3cc(NS(=O)(=O)c4ccc(F)cc4)ccc3O[C@@H]2[C@@H](CO)O1)NCc1ccc(Oc2ccccc2)cc1,-1,u,49,-1
CCOc1cc(C2C(C#N)=C(N)Oc3cc(N)ccc32)ccc1O (stereo not given),0,-3,-5,12
O=C(Nc1ccc(Cl)cc1)N1[C@@H]2CNC[C@H]1C2c1ccc(/C=C/c2ccccc2)cc1 (stereo not given in full),0,-10,x,-63
COc1ccc2cc1Oc1ccc(cc1)C[C@H]1c3c(cc4c(c3Oc3cc5c(cc3OC)CCN(C)[C@@H]5C2)OCO4)CCN1C,0,-5,16,2
COc1ccc2[nH]c3c(=O)n(CCCCC(=O)NCCN4CCCC4)c(=S)[nH]c3c2c1,x,1,1,-29*
COc1ccc(C(C)NC(=O)Cc2cccs2)cc1 (stereo not given),x,4,-5,0
CN(C)Cc1c(O)ccc2c(=O)c(-c3ccccc3)c(C(F)(F)F)oc12,x,1,-11,-32*
c1ccc(CCc2nn3c(Cn4cnc5ccccc54)nnc3s2)cc1,x,12,6,-24*
CCn1c(COc2ccccc2)nnc1SCC(=O)c1cccc([N+](=O)[O-])c1,x,-11,1,-24*
O=C(c1cccs1)c1ccc(-c2cccs2)s1,x,62*,x,x
CCCCCc1ccc(-c2ccc(/C=C/C(N)=O)cc2)nc1,x,-23,x,x
COc1ccc(-c2csc(NC(C)c3nc4cc(Cl)c(Cl)cc4n3CCCO)n2)cc1 (stereo not given),0,-3,-13,-5
COc1cc(C2(c3ccc(O)c(OC)c3)C(=O)Nc3c(Br)cc(Br)cc32)ccc1O,0,-4,7,-48*
O=C(CNc1ccccc1)N/N=C/c1cn(-c2ccccc2)nc1-c1ccccc1,x,x,-5,9
Cc1oc2c(CN3CCCC3)c(O)ccc2c(=O)c1-c1ccc(Br)cc1,x,0,3,-28*
C[C@H]1CN([C@@H](C)CO)C(=O)c2cc(-c3cccc(F)c3)cnc2O[C@@H]1CN(C)Cc1cccc(F)c1,0,3,4,-5
Cc1ccc(NC(=O)c2cc(C)nn2-c2ccccc2)cc1,0,-40,-17,3
Cc1cc(N2CCN(Cc3cn(C)nc3-c3cccc(Cl)c3)CC2)cc(C)n1,x,22,58*,-4
Cc1ccc(CCSc2ccc(C(C)C)cc2)cn1,x,-9,-14,-19
O=C(NCc1ccc2c(c1)OCO2)c1nc(S(=O)(=O)Cc2ccccc2)ncc1Cl,x,1,x,-13
COc1ccc(OC)c(S(=O)(=O)N2CCN(c3ccccc3OC)CC2)c1,0,5,0,-10
CCCNC(=O)C[C@@H]1C[C@@H]2c3cc(NS(=O)(=O)c4ccc(F)cc4)ccc3O[C@@H]2[C@H](CO)O1,0,2,-14,-1
C[C@@H]1CCCCO[C@@H](CN(C)C(=O)NC2CCCCC2)[C@H](C)CN([C@H](C)CO)C(=O)c2cc(NC(=O)Nc3ccc4c(c3)OCO4)ccc2O1,x,-32,-6,2
COc1ccc(N/C=C/C(=O)c2ccccc2)cc1,x,65*,39,7
O=[N+]([O-])c1cccnc1N1CCN(c2ccc(F)cc2)CC1,1,2,-26,-32*
